Data reported in ChEMBL document CHEMBL3352369, “Design, synthesis and biological evaluation of novel 1-hydroxyl-3-aminoalkoxy xanthone derivatives as potent anticancer agents” (Eur J Med Chem, 2014).
The source made the active and inactive calls. No cut-off for these calls is given here.

What was measured:
Format in all cases: functional, cell-based
CNE = experiment: Antiproliferative activity against human CNE cells assessed as inhibition of cell viability after 48 hrs by MTT assay
Outline: (§1)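 A549, BEL-7402 and CNE lines from SIBS (Shanghai), grown as monolayer in RPMI 1640 with 10% FBS. 5000 cells/well in 96-well plates, graded concentrations for 48 h. MTT incubation 4 h at 37 C, DMSO solubilisation, A490 read. IC50 derived from survival relative to untreated control; 5-fluorouracil reference.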

[1] = Antiproliferative activity against human Bel7402 cells assessed as inhibition of cell viability after 48 hrs by MTT assay; conditions: Bel-7402, 48 h; outline: as §1
MGC-803 [2] = experiment: Antiproliferative activity against human MGC803 cells assessed as inhibition of cell viability after 48 hrs by MTT assay; conditions: MGC-803, 48 h
Outline: (§2)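 MGC-803 cells from SIBS (Shanghai), monolayer in RPMI 1640 with 10% FBS. 5000 cells/well in 96-well plates, exposed to compound for 24, 48 or 72 h. MTT added for a further 4 h at 37 C, formazan dissolved in DMSO, absorbance read at 490 nm. Survival rate = sample/control absorbance × 100%. n = 5, three independent experiments, two-tailed t-test.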

A549 = experiment: Antiproliferative activity against human A549 cells assessed as inhibition of cell viability after 48 hrs by MTT assay; conditions: A549, 48 h; outline: as §1
MGC-803 [3] = experiment: Anticancer activity against human MGC803 cells assessed as colony formation after 24 hrs
Outline: (§3)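 Clonogenic assay: MGC-803 seeded at 200 cells/well in 6-well plates and treated for 24 h. Then kept 10 d at 37 C in humidified CO2. Colonies of >50 cells counted; survival expressed as percent of untreated control (100%). n = 3, three independent experiments.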

MGC-803 [4] = experiment: Anticancer activity against human MGC803 cells assessed as colony formation at > 1 uM after 24 hrs; outline: as §3
MGC-803 [5] = experiment: Induction of apoptosis in human MGC803 cells assessed as nuclear condensation after 24 hrs
MGC-803 [6] = experiment: Induction of apoptosis in human MGC803 cells assessed as koss of Ca2+ homeostasis after 24 hrs by fluorescence microscopy
MGC-803 [7] = experiment: Induction of apoptosis in human MGC803 cells assessed as change in mitochondrial membrane potential by Rhodamine 123 assay
Outline: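 Mitochondrial membrane potential measured with the cationic dye rhodamine 123 in treated MGC-803 cells at 10, 50 and 100 μM. Cellular fluorescence intensity normalised to baseline values of untreated control as a semiquantitative index.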

MGC-803 [8] = experiment: Anticancer activity against human MGC803 cells assessed as inhibition of cell viability after 24 to 72 hrs by MTT assay; outline: as §2
MGC-803 [9] = experiment: Anticancer activity against human MGC803 cells assessed as inhibition of cell viability at 0.01 to 100 uM by MTT assay; conditions: TDE = time-dependent effect; outline: as §2
MGC-803 [10] = experiment: Antiproliferative activity against human MGC803 cells assessed as inhibition of cell viability after 24 hrs by MTT assay; conditions: MGC-803, 24 h; outline: as §2
MGC-803 [11] = experiment: Antiproliferative activity against human MGC803 cells assessed as inhibition of cell viability after 72 hrs by MTT assay; conditions: MGC-803, 72 h; outline: as §2
MGC-803 [12] = experiment: Anticancer activity against human MGC803 cells assessed as cell shrinkage and deformation at 100 uM after 72 hrs by inverted phase contrast microscopy assay

O=c1c2ccccc2oc2cc(OCCCBr)cc(O)c12
IC50 (CNE): > 100 µM
IC50 [1]: > 100 µM
IC50 (MGC-803 [2]): 28.9 µM
IC50 (A549): > 100 µM

C[N+]1(CCCCOc2cc(O)c3c(=O)c4ccccc4oc3c2)CCCC1
IC50 (CNE): > 100 µM
IC50 [1]: > 100 µM
IC50 (MGC-803 [2]): 8.04 µM
IC50 (A549): 19.5 µM

CCN(CC)CCCCOc1cc(O)c2c(=O)c3ccccc3oc2c1
inhibition (MGC-803 [3]): Dose-dependent effect
inhibition (MGC-803 [4]): Active
inhibition (MGC-803 [5]): Dose-dependent effect
Activity (MGC-803 [6]): Dose-dependent effect
Activity (MGC-803 [7]): Dose-dependent effect
IC50 (CNE): 3.63 µM
IC50 [1]: 20.1 µM
IC50 (MGC-803 [2]): 3.57 µM
IC50 (A549): 7.57 µM
inhibition (MGC-803 [8]): Dose-dependent effect
inhibition (MGC-803 [9]): tde
IC50 (MGC-803 [10]): 11.9 µM
IC50 (MGC-803 [11]): 1.82 µM
inhibition (MGC-803 [12]): Active

O=c1c2ccccc2oc2cc(OCCCCN3CCCCC3)cc(O)c12
IC50 (CNE): 16.2 µM
IC50 [1]: 54.4 µM
IC50 (MGC-803 [2]): 28.2 µM
IC50 (A549): 88.4 µM

C[N+]1(CCCCOc2cc(O)c3c(=O)c4ccccc4oc3c2)CCOCC1
IC50 (CNE): 92.9 µM
IC50 [1]: > 100 µM
IC50 (MGC-803 [2]): 17.6 µM
IC50 (A549): > 100 µM

C[N+](C)(C)CCCCOc1cc(O)c2c(=O)c3ccccc3oc2c1
IC50 (CNE): 38.5 µM
IC50 [1]: > 100 µM
IC50 (MGC-803 [2]): 38.1 µM
IC50 (A549): 83.9 µM

O=c1c2ccccc2oc2cc(OCCCN3CCCC3)cc(O)c12
IC50 (CNE): 6.25 µM
IC50 [1]: 13 µM
IC50 (MGC-803 [2]): 6.66 µM
IC50 (A549): 11.6 µM

O=c1c2ccccc2oc2cc(OCCCCCCBr)cc(O)c12
IC50 (CNE): > 100 µM
IC50 [1]: > 100 µM
IC50 (MGC-803 [2]): > 100 µM
IC50 (A549): > 100 µM

O=c1[nH]cc(F)c(=O)[nH]1 [FLUOROURACIL]
IC50 (CNE): 15.1 µM
IC50 [1]: 19.8 µM
IC50 (MGC-803 [2]): 7.76 µM
IC50 (A549): 7.62 µM

C[N+]1(CCCCOc2cc(O)c3c(=O)c4ccccc4oc3c2)CCCCC1
IC50 (CNE): 26.5 µM
IC50 [1]: > 100 µM
IC50 (MGC-803 [2]): 5.13 µM
IC50 (A549): 19.2 µM

C[N+]1(CCCOc2cc(O)c3c(=O)c4ccccc4oc3c2)CCCC1
IC50 (CNE): > 100 µM
IC50 [1]: > 100 µM
IC50 (MGC-803 [2]): 9.66 µM
IC50 (A549): > 100 µM

C[N+]1(CCCCCCOc2cc(O)c3c(=O)c4ccccc4oc3c2)CCCC1
IC50 (CNE): 4.82 µM
IC50 [1]: 23.9 µM
IC50 (MGC-803 [2]): 14.8 µM
IC50 (A549): 9.95 µM

O=c1c2ccccc2oc2cc(OCCN3CCCC3)cc(O)c12
IC50 (CNE): 11.3 µM
IC50 [1]: 14.6 µM
IC50 (MGC-803 [2]): 5.63 µM
IC50 (A549): 12.8 µM

O=c1c2ccccc2oc2cc(OCCCCCBr)cc(O)c12
IC50 (CNE): > 100 µM
IC50 [1]: 77.2 µM
IC50 (MGC-803 [2]): 24.4 µM
IC50 (A549): > 100 µM

C[N+]1(CCOc2cc(O)c3c(=O)c4ccccc4oc3c2)CCCC1
IC50 (CNE): 65.9 µM
IC50 [1]: > 100 µM
IC50 (MGC-803 [2]): 83.3 µM
IC50 (A549): > 100 µM

CN(C)CCCCOc1cc(O)c2c(=O)c3ccccc3oc2c1
IC50 (CNE): 3.81 µM
IC50 [1]: 20.3 µM
IC50 (MGC-803 [2]): 5.99 µM
IC50 (A549): 8.83 µM

O=c1c2ccccc2oc2cc(OCCCCN3CCCC3)cc(O)c12
IC50 (CNE): 5.97 µM
IC50 [1]: 20.8 µM
IC50 (MGC-803 [2]): 4.5 µM
IC50 (A549): 18.5 µM

O=c1c2ccccc2oc2cc(OCCBr)cc(O)c12
IC50 (CNE): > 100 µM
IC50 [1]: > 100 µM
IC50 (MGC-803 [2]): 21.5 µM
IC50 (A549): > 100 µM

O=c1c2ccccc2oc2cc(OCCCCBr)cc(O)c12
IC50 (CNE): 85.6 µM
IC50 [1]: 67.9 µM
IC50 (MGC-803 [2]): 22.7 µM
IC50 (A549): > 100 µM

C[N+]1(CCCCCOc2cc(O)c3c(=O)c4ccccc4oc3c2)CCCC1
IC50 (CNE): 3.88 µM
IC50 [1]: > 100 µM
IC50 (MGC-803 [2]): 12.7 µM
IC50 (A549): 10.7 µM

O=c1c2ccccc2oc2cc(OCCCCCN3CCCC3)cc(O)c12
IC50 (CNE): 12.1 µM
IC50 [1]: 18.2 µM
IC50 (MGC-803 [2]): 3.81 µM
IC50 (A549): 5.99 µM

CC[N+](C)(CC)CCCCOc1cc(O)c2c(=O)c3ccccc3oc2c1
IC50 (CNE): > 100 µM
IC50 [1]: > 100 µM
IC50 (MGC-803 [2]): 4.61 µM
IC50 (A549): 13 µM

O=c1c2ccccc2oc2cc(OCCCCCCN3CCCC3)cc(O)c12
IC50 (CNE): 1.24 µM
IC50 [1]: 17.9 µM
IC50 (MGC-803 [2]): 5.32 µM
IC50 (A549): 8.94 µM

O=c1c2ccccc2oc2cc(OCCCCN3CCOCC3)cc(O)c12
IC50 (CNE): > 100 µM
IC50 [1]: > 100 µM
IC50 (MGC-803 [2]): > 100 µM
IC50 (A549): > 100 µM
